Experimental data from ChEMBL document CHEMBL4229550, “An antimycobacterial pleuromutilin analogue effective against dormant bacilli” (Bioorg Med Chem, 2018).
Converted amounts (≈) assume the structure as drawn. The source made the active and inactive calls. The calls are words filed in the database; no cut-off is given here.

Tests used:
[1] = tested on: Mycobacterium tuberculosis; assay: Antibacterial activity against Mycobacterium tuberculosis Erdman infected in Balb/c mouse assessed as reduction in bacterial load in lungs at 2.5 mg/kg, po for 3 weeks starting from 10 days post infection measured on day 21 post infection; assay type: functional, Erdman = ATCC 35801
How it was run: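 Female BALB/c mice, 7–8 weeks old, are aerosol-infected with Mtb Erdman. From day 10 they receive oral gavage in water for three weeks, in groups of 5. Lungs and spleens are harvested at day 21 post-infection and plated for CFU. Efficacy is the log10 reduction in lung burden versus untreated (vehicle) controls.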

[2] = tested on: Mycobacterium tuberculosis; assay: Antibacterial activity against replicating Mycobacterium tuberculosis H37Rv incubated for 15 days under aerobic condition by MABA; assay type: functional; details: 360 h, read-out: MIC100
How it was run: (§1)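 Mtb H37Rv grown in 7H9/OADC at 37 °C with shaking to OD600 0.5. The 0.5-OD culture is exposed aerobically to serial dilutions for 15 days at 37 °C. Resazurin (0.02% stock) is then added for 4 h at 37 °C with shaking.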

[3] = tested on: Vero; assay: Cytotoxicity against African green monkey Vero cells assessed as reduction in cell viability after 72 hrs by MTT assay; assay type: cell-based; details: Chlorocebus sabaeus
How it was run: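 Vero cells were grown in complete EMEM with 10% FBS and exposed for 72 h to 0.78–200 µg/mL. The medium was then swapped for phenol-red-free EMEM and MTT was added. Formazan absorbance was read at 570 nm to give IC50.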

[4] = Selectivity index, ratio of IC50 for African green monkey Vero cells to MIC100 for replicating Mycobacterium tuberculosis H37Rv by MABA; assay type: toxicity; details: read-out: Selectivity Index
How it was run: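 Vero cells are cultured in EMEM with 10% FBS and exposed for 72 h to 0.78–200 µg/mL. Medium is switched to phenol-red-free EMEM, MTT is added, and formazan is read at 570 nm to give IC50. The selectivity index is Vero IC50 divided by the MABA MIC.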

[5] = tested on: Mycobacterium tuberculosis; assay: Bactericidal activity against replicating Mycobacterium tuberculosis H37Rv incubated for 15 days under aerobic condition by MABA; assay type: functional; details: 360 h; how it was run: as §1
[6] = tested on: Mycobacterium tuberculosis; assay: Bactericidal activity against non-replicating Mycobacterium tuberculosis CDC1551 expressing tdTomato infected in mouse J774A.1 cells at 2 times MIC up to 72 hrs by UV-Visible spectroscopic method; assay type: functional, organism-based
How it was run: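 J774A.1 macrophages are seeded at […] cells/well in DMEM and incubated overnight at 37 °C. They are infected with saline-washed Mtb CDC1551-tdTomato (10^6 bacteria, MOI ≈10), and extracellular bacteria are washed off with PBS. Treatment is at 2×MIC, with fluorescence emission read at 581 nm at 24, 48, 72 and 96 h. Survivors are confirmed by serial dilution and plating on 7H11.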

In the case of `NNC(=O)c1ccncc1` [ISONIAZID], the “log(activity)” value [1] is reported as 4.22, the MIC [2] is reported as 0.04 to 0.1 µg/mL (≈ 0.292 to 0.729 µM) and the IC50 [3] is reported as over 200 µg/mL. For the same compound, the selectivity ratio [4] was over 2000, the MBC [5] was 0.57 µg/mL (≈ 4.16 µM) and the Activity [6] was “inactive”.
